The nature of data set [1]: Inhibition of advanced glycation end product formation assessed as protection of reactive primary amines by measuring increase in primary amine level at 100 uM incubated for 7 days using BSA and glycolaldehyde by TNBSA assay. The following applies: 168 h. Format: physicochemical. The procedure, abridged: (§1)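 BSA was modified with glycolaldehyde in the presence of 2-AIs. Total primary amines were quantified by TNBSA, independent of fluorescence. Protection appears as preserved free amines relative to GO-modified BSA, with basal free-amine level of BSA before GO/2-AI treatment as reference. DMSO and PBS served as vehicle controls, with aminoguanidine as comparator.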

Data set [2] in a line: Inhibition of advanced glycation end product formation assessed as protection of reactive primary amines by measuring increase in primary amine level at 100 uM incubated for 7 days using BSA and glycolaldehyde by TNBSA assay relative to control BSA. Format: physicochemical. The following applies: 168 h. Set-up: scale not given: the % may be the effect or the level left. Put shortly: as §1

A short description of data set [3]: Induction of breaking of pre-formed carboxymethyl lysine-enriched advanced glycation end product formation using BSA and glyoxylic acid assessed as increase in primary amine content at 400 uM after 24 hrs by TNBSA assay relative to BSA alone. Put shortly: (§2)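 CML-enriched AGE-BSA was pre-formed from 50 mg/mL BSA and 25 mM glyoxylic acid with sodium cyanoborohydride over 48 h, then purified by dialysis. The glycated protein was exposed to 2-AIs for 24 h. Free primary amines were quantified by TNBSA and compared with untreated CML-BSA. DMSO and PBS served as vehicle controls, with aminoguanidine as reference.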

Data set [4] can be described thus: Induction of breaking of pre-formed carboxymethyl lysine-enriched advanced glycation end product formation using BSA and glyoxylic acid assessed as increase in primary amine content at 400 uM after 24 hrs by TNBSA assay relative to pre-formed CML-enriched AGE. The procedure, abridged:
as §2

A short description of data set [5]: Induction of breaking of pre-formed carboxymethyl lysine-enriched advanced glycation end product formation using BSA and glyoxylic acid assessed as increase in primary amine content at 400 uM after 24 hrs by TNBSA assay relative to 4,4'-(butane-1,4-diyl)bis(1H-imidazol-2-amine) dihydrochloride.
The nature of data set [6]: Inhibition of advanced glycation end product formation using BSA and glycolaldehyde at 400 uM by standard fluorescence based assay. Format: physicochemical.
Data set [7] in a line: Inhibition of advanced glycation end product formation using BSA and glycolaldehyde at 40 uM by standard fluorescence based assay. Format: physicochemical.
Data set [8] is described as follows: Inhibition of advanced glycation end product formation assessed as protection of reactive primary amines by measuring primary amine reduction using BSA and glycolaldehyde by TNBSA assay. Format: physicochemical. Set-up: scale not given: the % may be the effect or the level left. Put shortly:
as §1

Data set [9] is described as follows: Induction of breaking of pre-formed advanced glycation end product formation using BSA assessed as restoration of glycated -BSA primary amine content after 24 hrs by TNBSA assay.

Active and inactive are the calls of the source. The calls are words filed in the database; no cut-off is given here.

As for `NCCCCc1c[nH]c(N)n1`, the “inhibition (INH)” value in [1] is “Active”. Also, the Activity in data set [2] was 44.6%; in [3], 52.5%; in [4] it was 97.9%; in data set [5], 64.5%.

With `Nc1nc(Cc2c[nH]c3ccccc23)c[nH]1`, in [1], the “inhibition (INH)” value was “Active”.

On to `Nc1nc(Cc2c[nH]cn2)c[nH]1`, for which, in data set [1], the “inhibition (INH)” value was “Active”.

Turning to `Nc1nc(Cc2ccc(O)cc2)c[nH]1`, the “inhibition (INH)” value in [1] is reported as “Active”.

Regarding `NCCCc1c[nH]c(N)n1`, the “inhibition (INH)” value in data set [1] was “Active”. Further, the Activity is 67.5% in [3], 110% in data set [4] and 79.4% in data set [5].

Regarding `N=C(N)NN`, the outcome in [3], in data set [4] and in [5] was inactive.

As for `N=C(N)NCCCc1c[nH]c(N)n1`, the “inhibition (INH)” value in data set [1] is recorded as “Active”.

With `Nc1nc(CCCCc2c[nH]c(N)n2)c[nH]1`, the results for the “inhibition (INH)” value in [6], in data set [7] and in data set [1] were 44.6%, 5.6% and “Active”, respectively. For the same molecule, the Activity stood at 3.6% in data set [8] and 78.9% in data set [9].
